# Source: ChEMBL document CHEMBL4257459, “Synergistic antifungal effect of cyclized chalcone derivatives and fluconazole against Candida albicans” (2017)
# Legend:
# Candida albicans [1] = assay: Antifungal activity against fluconazole resistant Candida albicans 167-2 by CLSI protocol based broth microdilution method; type: functional
# Procedure, shortened: (§1)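 Broth microdilution per CLSI M27-A3 against clinical C. albicans isolates. Strains sub-cultured at least twice on Tryptone Soya Agar, 37 °C, 48 h. Compounds dissolved in DMSO at 2000 μg mL–1 stock. Fluconazole positive control, plus culture, media and vehicle controls. Run in duplicate; MIC in μg mL–1.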
# Candida albicans [2] = assay: Antifungal activity against fluconazole resistant Candida albicans A171 by CLSI protocol based broth microdilution method; type: functional; procedure, shortened: as §1
# Candida albicans [3] = assay: Antifungal activity against fluconazole resistant Candida albicans 167-1 by CLSI protocol based broth microdilution method; type: functional; procedure, shortened: as §1
# Candida albicans [4] = assay: Antifungal activity against fluconazole susceptible Candida albicans 002B1 by CLSI protocol based broth microdilution method; type: functional
# Procedure, shortened: (§2)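 Clinical isolates and control strain subcultured at least twice on TSA, 37 °C, 48 h. MICs by CLSI M27-A3 broth microdilution; compounds dissolved in DMSO to 2000 μg mL–1 stock. Fluconazole positive control, culture, media and DMSO vehicle controls in each run. Duplicate experiments; MIC in μg mL–1.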
# Candida albicans [5] = assay: Antifungal activity against fluconazole susceptible Candida albicans 003gr by CLSI protocol based broth microdilution method; type: functional; procedure, shortened: as §2
# Candida albicans [6] = assay: Antifungal activity against fluconazole susceptible Candida albicans 004gr by CLSI protocol based broth microdilution method; type: functional; procedure, shortened: as §2
# Candida albicans [7] = assay: Antifungal activity against fluconazole susceptible Candida albicans 004B1 by CLSI protocol based broth microdilution method; type: functional; procedure, shortened: as §2
# Candida albicans [8] = assay: Antifungal activity against fluconazole susceptible Candida albicans 0079gr by CLSI protocol based broth microdilution method; type: functional; procedure, shortened: as §2
# Candida albicans [9] = assay: Antifungal activity against fluconazole susceptible Candida albicans 0072gr by CLSI protocol based broth microdilution method; type: functional; procedure, shortened: as §2
# Candida albicans [10] = assay: Antifungal activity against Candida albicans ATCC 90028 by CLSI protocol based broth microdilution method; type: functional; procedure, shortened: as §2
# Candida albicans [11] = assay: Antifungal activity against fluconazole resistant Candida albicans A171 in presence of fluconazole by CLSI protocol based broth microdilution method; type: functional
# Procedure, shortened: (§3)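 Checkerboard-style combination with fluconazole at a 1 : 1 ratio, over concentrations 2–4 fold below each agent's MIC alone, by CLSI broth microdilution. Fractional inhibitory concentration index calculated and interpreted as synergy (<0.5), additive (0.5–1), indifferent or antagonistic.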
# Candida albicans [12] = assay: Antifungal activity against fluconazole resistant Candida albicans 167-1 in presence of fluconazole by CLSI protocol based broth microdilution method; type: functional; procedure, shortened: as §3
# Candida albicans [13] = assay: Antifungal activity against fluconazole resistant Candida albicans 167-2 in presence of fluconazole by CLSI protocol based broth microdilution method; type: functional; procedure, shortened: as §3
# Candida albicans [14] = assay: Antifungal activity against fluconazole susceptible Candida albicans 002B1 in presence of fluconazole by CLSI protocol based broth microdilution method; type: functional
# Candida albicans [15] = assay: Antifungal activity against fluconazole susceptible Candida albicans 003gr in presence of fluconazole by CLSI protocol based broth microdilution method; type: functional
# Candida albicans [16] = assay: Antifungal activity against fluconazole susceptible Candida albicans 004gr in presence of fluconazole by CLSI protocol based broth microdilution method; type: functional
# Candida albicans [17] = assay: Antifungal activity against fluconazole susceptible Candida albicans 004B1 in presence of fluconazole by CLSI protocol based broth microdilution method; type: functional
# Candida albicans [18] = assay: Antifungal activity against fluconazole susceptible Candida albicans 0079gr in presence of fluconazole by CLSI protocol based broth microdilution method; type: functional
# Candida albicans [19] = assay: Antifungal activity against fluconazole susceptible Candida albicans 0072gr in presence of fluconazole by CLSI protocol based broth microdilution method; type: functional
# Candida albicans [20] = assay: Antifungal activity against Candida albicans ATCC 90028 in presence of fluconazole by CLSI protocol based broth microdilution method; type: functional
# Candida albicans [21] = assay: Inhibition of ABC efflux pumps in fluconazole resistant Candida albicans A171 assessed as reduction in energy-dependent rhodamine 6G efflux in presence of 0.1 M glucose after 25 mins by fluorescence assay relative to control
# Procedure, shortened: (§4)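 Cells grown in TSB at 37 °C for 8 h, washed, resuspended in glucose-free PBS at 1 × 10^8 cells. De-energized 45 min with 5 mM deoxyglucose plus 5 mM dinitrophenol. […] Washed, sampled 5–25 min, then 0.1 M glucose added. Absorbance 527 nm, R6G from standard curve.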
# Candida albicans [22] = assay: Inhibition of ABC efflux pumps in fluconazole resistant Candida albicans 167-1 assessed as reduction in energy-dependent rhodamine 6G efflux in presence of 0.1 M glucose after 25 mins […] relative to control
# Candida albicans [23] = assay: Inhibition of ABC efflux pumps in fluconazole resistant Candida albicans 167-2 assessed as reduction in energy-dependent rhodamine 6G efflux in presence of 0.1 M glucose after 25 mins […] relative to control
# Candida albicans [24] = assay: Inhibition of ABC efflux pumps in fluconazole susceptible Candida albicans 002B1 assessed as reduction in energy-dependent rhodamine 6G efflux in presence of 0.1 M glucose after 25 mins […] relative to control
# Candida albicans [25] = assay: Inhibition of ABC efflux pumps in fluconazole susceptible Candida albicans 003gr assessed as reduction in energy-dependent rhodamine 6G efflux in presence of 0.1 M glucose after 25 mins […] relative to control
# Candida albicans [26] = assay: Inhibition of ABC efflux pumps in fluconazole susceptible Candida albicans 004gr assessed as reduction in energy-dependent rhodamine 6G efflux in presence of 0.1 M glucose after 25 mins by fluorescence assay relative to control; procedure, shortened: as §4
# Candida albicans [27] = assay: Inhibition of ABC efflux pumps in fluconazole susceptible Candida albicans 004B1 assessed as reduction in energy-dependent rhodamine 6G efflux in presence of 0.1 M glucose after 25 mins by fluorescence assay relative to control; procedure, shortened: as §4
# Candida albicans [28] = assay: Inhibition of ABC efflux pumps in fluconazole susceptible Candida albicans 0079gr assessed as reduction in energy-dependent rhodamine 6G efflux in presence of 0.1 M glucose after 25 mins by fluorescence assay relative to control; procedure, shortened: as §4
# Candida albicans [29] = assay: Inhibition of ABC efflux pumps in fluconazole susceptible Candida albicans 0072gr assessed as reduction in energy-dependent rhodamine 6G efflux in presence of 0.1 M glucose after 25 mins […] relative to control
# Candida albicans [30] = assay: Inhibition of ergosterol biosynthesis in fluconazole resistant Candida albicans A171 at 0.5 to 1 times MIC relative to control; type: functional
# Procedure, shortened: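 Total sterols quantified by alcoholic KOH extraction in cells grown in 50 ml TSB with compounds at MIC and ½ MIC; untreated and 8 μg mL–1 fluconazole controls. Spectral scan; ergosterol content from A281.5 and A230 absorbances, dilution factor and pellet weight, correcting for 24(28) DHE.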
# Candida albicans [31] = assay: Inhibition of ergosterol biosynthesis in fluconazole susceptible Candida albicans ATCC 90028 at 0.5 to 1 times MIC relative to control; type: functional
# Procedure, shortened: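 ATCC90028 grown in 50 ml TSB with MIC and ½ MIC of compound; untreated and 8 μg mL–1 fluconazole controls. Sterols extracted by alcoholic KOH method and spectrophotometrically scanned; ergosterol % calculated from A281.5 and A230 (E values 290 and 518) with dilution factor, per pellet weight.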
# Candida albicans [32] = assay: Down regulation of ERG11 gene expression in fluconazole resistant Candida albicans A171 at MIC after 2 hrs by qRT PCR analysis relative to control; type: functional
# Procedure, shortened: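 Cells exposed 2 h to test agents at MIC. Total RNA isolated, cDNA synthesized, qPCR for ERG11 with ACT1 as endogenous control. Triplicate independent experiments, reported as mean ± standard deviation.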
# Candida albicans [33] = assay: Down regulation of ERG11 gene expression in fluconazole susceptible Candida albicans ATCC 90028 at MIC after 2 hrs by qRT PCR analysis relative to control; type: functional
# Procedure, shortened: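 Cells exposed to compound at MIC for 2 h; total RNA isolated, cDNA synthesised, ERG11 measured by real-time qPCR with ACT1 as endogenous control. Triplicate independent experiments; mean ± standard deviation.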
SMILES,MIC (Candida albicans [1]),MIC (Candida albicans [2]),MIC (Candida albicans [3]),MIC (Candida albicans [4]),MIC (Candida albicans [5]),MIC (Candida albicans [6]),MIC (Candida albicans [7]),MIC (Candida albicans [8]),MIC (Candida albicans [9]),MIC (Candida albicans [10]),fractional inhibitory concentration index (FICI) (Candida albicans [11]),fractional inhibitory concentration index (FICI) (Candida albicans [12]),fractional inhibitory concentration index (FICI) (Candida albicans [13]),fractional inhibitory concentration index (FICI) (Candida albicans [14]),fractional inhibitory concentration index (FICI) (Candida albicans [15]),fractional inhibitory concentration index (FICI) (Candida albicans [16]),fractional inhibitory concentration index (FICI) (Candida albicans [17]),fractional inhibitory concentration index (FICI) (Candida albicans [18]),fractional inhibitory concentration index (FICI) (Candida albicans [19]),fractional inhibitory concentration index (FICI) (Candida albicans [20]),other results
c1ccc(-c2cc(-c3ccc(-c4cc(-c5ccccc5)n[nH]4)cc3)[nH]n2)cc1,31 to 125 µg/mL,31 to 125 µg/mL,31 to 125 µg/mL,2 to 16 µg/mL,2 to 16 µg/mL,2 to 16 µg/mL,2 to 16 µg/mL,2 to 16 µg/mL,2 to 16 µg/mL,2 to 16 µg/mL,0.531 - 2.27,0.531 - 2.27,0.531 - 2.27,0.63 - 1.5,0.63 - 1.5,0.63 - 1.5,0.63 - 1.5,0.63 - 1.5,0.63 - 1.5,0.63 - 1.5,inhibition (Candida albicans [21]): < 20%; inhibition (Candida albicans [22]): < 20%; inhibition (Candida albicans [23]): < 20%; inhibition (Candida albicans [24]): < 20%; inhibition (Candida albicans [25]): < 20%; inhibition (Candida albicans [26]): < 20%; inhibition (Candida albicans [27]): < 20%; inhibition (Candida albicans [28]): < 20%; inhibition (Candida albicans [29]): < 20%; inhibition (INH) (Candida albicans [30]): 49 - 94%; inhibition (INH) (Candida albicans [31]): 66 - 99%; fold change (FC) (Candida albicans [32]): 1.25 - 10; fold change (FC) (Candida albicans [33]): 1.5 - 13
SC1=NC(c2ccccc2)=CC(c2ccccc2)N1 (centres undefined),8 to 16 µg/mL,8 to 16 µg/mL,8 to 16 µg/mL,0.5 to 4 µg/mL,0.5 to 4 µg/mL,0.5 to 4 µg/mL,0.5 to 4 µg/mL,0.5 to 4 µg/mL,0.5 to 4 µg/mL,0.5 to 4 µg/mL,0.254 - 0.27,0.254 - 0.27,0.254 - 0.27,0.37 - 1.13,0.37 - 1.13,0.37 - 1.13,0.37 - 1.13,0.37 - 1.13,0.37 - 1.13,0.37 - 1.13,inhibition (Candida albicans [21]): < 20%; inhibition (Candida albicans [22]): < 20%; inhibition (Candida albicans [23]): < 20%; inhibition (Candida albicans [24]): < 20%; inhibition (Candida albicans [25]): < 20%; inhibition (Candida albicans [26]): < 20%; inhibition (Candida albicans [27]): < 20%; inhibition (Candida albicans [28]): < 20%; inhibition (Candida albicans [29]): < 20%; inhibition (INH) (Candida albicans [30]): 49 - 94%; inhibition (INH) (Candida albicans [31]): 66 - 99%
